Data on 14 molecules can be found in ChEMBL document CHEMBL4339195, “Di-aryl Sulfonamide Motif Adds π-Stacking Bulk in Negative Allosteric Modulators of the NMDA Receptor” (ACS Med Chem Lett, 2019).

For experiment [1], the target named is Ionotropic glutamate receptor NMDA 1/2D (Rattus norvegicus, UniProt P35439+Q62645). Description: Negative allosteric modulation of recombinant rat GluN1/GluN2D expressed in Xenopus laevis oocytes assessed as inhibition of glutamate/glycine-induced current response at -40 mV holding potential by two-electrode voltage clamp method. The experiment is classed as cell-based. The method, boiled down:
(§1)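 Oocytes recorded while the drug is co-applied with a maximally effective 100 µM glutamate plus 30 µM glycine. Response is expressed as percent of the glutamate/glycine control. IC50 comes from a Hill fit to the average composite concentration-response curve. 8-16 oocytes from 2-3 frogs per compound and receptor.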

In experiment [2] the target is T1, Glutamate NMDA receptor; Grin1/Grin2c (Rattus norvegicus) (UniProt P35439+Q00961). Description: Negative allosteric modulation of recombinant rat GluN1/GluN2C expressed in Xenopus laevis oocytes assessed as inhibition of glutamate/glycine-induced current response at saturated concentration at -40 mV holding potential by two-electrode voltage clamp method relative to glutamate/glycine. The experiment is classed as cell-based. A digest of the protocol:
(§2)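 Hill fit of the composite concentration-response curve in oocytes, with agonist 100 µM glutamate plus 30 µM glycine. Residual response in saturating compound is either fixed at 0 or fitted. 8-16 oocytes from 2-3 frogs.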

Experiment [3] concerns the target T2, Ionotropic glutamate receptor NMDA 1/2D (Rattus norvegicus) (UniProt P35439+Q62645). Description: Potency index, ratio of NP11999 IC50 to test compound IC50 for negative allosteric modulation of recombinant rat GluN1/GluN2D expressed in Xenopus laevis oocytes assessed as inhibition of glutamate/glycine-induced current response. The experiment is classed as cell-based.

Experiment [4] has as its target T2, Ionotropic glutamate receptor NMDA 1/2D (Rattus norvegicus). Description: Negative allosteric modulation of recombinant rat GluN1/GluN2D expressed in Xenopus laevis oocytes assessed as inhibition of glutamate/glycine-induced current response at 30 uM at -40 mV holding potential by two-electrode voltage clamp method relative to glutamate/glycine. The experiment is classed as cell-based. The following applies: for residual activity: values are per cent of control. The method, boiled down: as §1
In general terms: Two-electrode voltage clamp holds a large cell at a set potential and records current.

For experiment [5], the target named is T1, Glutamate NMDA receptor; Grin1/Grin2c (Rattus norvegicus). Description: Negative allosteric modulation of recombinant rat GluN1/GluN2C expressed in Xenopus laevis oocytes assessed as inhibition of glutamate/glycine-induced current response at 30 uM at -40 mV holding potential by two-electrode voltage clamp method relative to glutamate/glycine. The note with it: for residual activity: values are per cent of control. The experiment is classed as cell-based. A digest of the protocol:
as §1

Experiment [6] has as its target T2, Ionotropic glutamate receptor NMDA 1/2D (Rattus norvegicus). Description: Negative allosteric modulation of recombinant rat GluN1/GluN2D expressed in Xenopus laevis oocytes assessed as inhibition of glutamate/glycine-induced current response at saturated concentration at -40 mV holding potential by two-electrode voltage clamp method relative to glutamate/glycine. The experiment is classed as cell-based. The method, boiled down: as §2

The target of experiment [7] is T1, Glutamate NMDA receptor; Grin1/Grin2c (Rattus norvegicus). Description: Potency index, ratio of NP11999 IC50 to test compound IC50 for negative allosteric modulation of recombinant rat GluN1/GluN2C expressed in Xenopus laevis oocytes assessed as inhibition of glutamate/glycine-induced current response. It counts as cell-based.
Experiment [8] addresses Glutamate NMDA receptor; Grin1/Grin2c (Rattus norvegicus, UniProt P35439+Q00961). Briefly: Negative allosteric modulation of recombinant rat GluN1/GluN2C expressed in Xenopus laevis oocytes assessed as inhibition of glutamate/glycine-induced current response at -40 mV holding potential by two-electrode voltage clamp method. It counts as cell-based. A digest of the protocol:
as §1

In experiment [9] the target is T1, Glutamate NMDA receptor; Grin1/Grin2c (Rattus norvegicus). Description: Negative allosteric modulation of recombinant rat GluN1/GluN2C expressed in Xenopus laevis oocytes assessed as remaining glutamate/glycine-induced current response at 10 uM at -40 mV holding potential by two-electrode voltage clamp method relative to glutamate/glycine.
Experiment [10] addresses T2, Ionotropic glutamate receptor NMDA 1/2D (Rattus norvegicus). Briefly: Negative allosteric modulation of recombinant rat GluN1/GluN2D expressed in Xenopus laevis oocytes assessed as residual glutamate/glycine-induced current response at 10 uM at -40 mV holding potential by two-electrode voltage clamp method relative to glutamate/glycine.
For experiment [11], the target named is Glutamate NMDA receptor; Grin1/Grin2a (Rattus norvegicus) (UniProt P35439+Q00959). Briefly: Negative allosteric modulation of recombinant rat GluN1/GluN2A expressed in Xenopus laevis oocytes assessed as residual glutamate/glycine-induced current response at 30 uM at -40 mV holding potential by two-electrode voltage clamp method relative to glutamate/glycine.

For orientation: IC50 means the midpoint of a concentration-inhibition curve. As for `CCN(CC)C(=O)Oc1ccc(C(=O)Nc2cccc(C(=O)Nc3ccccc3)c2)cc1`, the IC50 in [1] stood at 8 µM.

Usually inhibition stands for the percentage by which the read-out fell short of the control. For `CCN(CC)C(=O)Oc1ccc(C(=O)Nc2cccc(CCNS(=O)(=O)c3ccc(F)c(Cl)c3)c2)cc1`, the inhibition in experiment [2] and in experiment [6] was 0% each time. In addition, the IC50 came to 1.3 µM in experiment [1] and 2.4 µM in experiment [8]. Besides, the Ratio IC50 in experiment [3] and in experiment [7] was below 6 throughout. For the same molecule, the residual activity is 28% in experiment [4] and 41% in experiment [5].

On to `CCN(CC)C(=O)Oc1ccc(C(=O)Nc2ccc(CCNS(=O)(=O)c3ccc(F)c(Cl)c3)cc2)cc1`, for which the inhibition was 0% in experiment [2], 26% in [4], 21% in experiment [5] and 0% in [6].

For the molecule `CCN(CC)C(=O)Oc1ccc(C(=O)Nc2cccc(CNS(=O)(=O)c3ccccc3)c2)cc1`, the inhibition in experiment [2] and in experiment [6] was 0% in each case. Besides, the IC50 amounted to 29 µM in experiment [1] and 45 µM in [8]. In addition, the values for the residual activity in [4] and in experiment [5] were 46% and 60%, respectively.

On to `CCN(CC)C(=O)Oc1ccc(C(=O)Nc2ccccc2)cc1`, for which the residual activity was 49% in experiment [9] and 37% in experiment [10]. In addition, the IC50 in experiment [1] is 5.8 to 6 µM; in experiment [8], 8.6 µM.

Consider `CCN(CC)C(=O)Oc1ccc(C(=O)Nc2ccc(C(=O)Nc3ccccc3)cc2)cc1`, for which, in experiment [1], the IC50 is above 100 µM.

`CCN(CC)C(=O)Oc1ccc(C(=O)Nc2cccc(CNS(=O)(=O)c3cccnc3)c2)cc1`: the inhibition in experiment [2] and in experiment [6] was 0% in each case. Besides, the values for the IC50 in [1] and in experiment [8] were 23 µM and 34 µM, respectively. Besides, the figures for the residual activity in [4] and in experiment [5] were 42% and 52%, respectively.

With `CCN(CC)C(=O)Oc1ccc(C(=O)Nc2ccc(CCNS(=O)(=O)c3ccccc3)cc2)cc1`, the inhibition in experiment [2] stood at 0%; in experiment [4], 33%; in [5], 23%; in [6], 0%.

For `CCN(CC)C(=O)Oc1ccc(C(=O)Nc2cccc(CCNS(=O)(=O)c3cccnc3)c2)cc1`, the inhibition in experiment [2] and in experiment [6] was 0% throughout. Besides, the IC50 in experiment [1] is 2.7 µM; in experiment [8] it was 3.2 µM. Also, the Ratio IC50 in experiment [3] and in experiment [7] was below 6 in each case. The residual activity in [4] is 8.6%; in experiment [5], 8.5%.

As to `CCN(CC)C(=O)Oc1ccc(C(=O)Nc2ccc(CNS(=O)(=O)c3cccnc3)cc2)cc1`, the inhibition in experiment [2] and in experiment [6] was 0% each time. The results for the IC50 in experiment [1] and in [8] were 24 µM and 35 µM, respectively. In addition, the values for the residual activity in experiment [4] and in experiment [5] were 45% and 58%, respectively.

Turning to `CCN(CC)C(=O)Oc1ccc(C(=O)Nc2ccc(CCNS(=O)(=O)c3cccnc3)cc2)cc1`, the inhibition in [2] and in experiment [6] was 0% each time. The concentration for half-maximal inhibition (IC50) in experiment [1] was determined as 5.1 µM; in [8], 12 µM. In addition, the residual activity amounted to 26% in experiment [4] and 37% in experiment [5].

Regarding `CCN(CC)C(=O)Oc1ccc(C(=O)Nc2ccc(CNS(=O)(=O)c3ccccc3)cc2)cc1`, the inhibition in experiment [2] stood at 41%; in [6] it was 27%. For the same molecule, the IC50 in [1] is 10 µM; in experiment [8], 22 µM. For the same molecule, the residual activity in experiment [4] is 20%; in experiment [5], 42%.

Take `O=C(NCc1ccc(C(=O)NNC(=O)c2ccccc2)cc1)c1ccc(F)c(Cl)c1`: the residual activity in experiment [11] came to 102%.

For `CCN(CC)C(=O)Oc1ccc(C(=O)Nc2cccc(CCNC(=O)c3ccccc3)c2)cc1`, the IC50 in experiment [1] was determined as 29 µM; in experiment [8] it was 37 µM. In addition, the residual activity in [4] stood at 49%; in experiment [11], 82%; in experiment [5], 56%.
